Experimental data as given in ChEMBL document CHEMBL1134010, “Syntheses and antifungal activities of novel 3-amido bearing pseudomycin analogues” (Bioorg Med Chem Lett, 2001).
≈ marks a conversion by molar mass, not a printed value. Positions of bridges follow the written chain, without caps; N, C: chain ends. Non-standard residues stand in square brackets, D forms with d. Residues, ends and D or L forms follow the SMILES beside them. *: point of attachment. Tetradecanoyl(3R-OH) = CCCCCCCCCCC[C@@H](O)CC(=O)*; Asp(3S-OH) = N[C@H](C(=O)O)[C@H](O)C(=O)O; Thr(4-Cl) = N[C@H](C(=O)O)[C@H](O)CCl; aThr = C[C@H](O)[C@H](N)C(=O)O; dDab = NCC[C@@H](N)C(=O)O; NHCH2CH2NMe2 = CN(C)CCN*; Dab = NCC[C@H](N)C(=O)O; Dhb = C/C=C(\N)C(=O)O; NHcPr = C1CC1N*

Experiments:
[1] = tested on: Candida albicans; assay: In vivo efficacy against murine Candidiasis dosed four times by intraperitoneal administration post-infection using Reed and Muench method.; format: functional; settings: ip
Method in brief: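 Systemic candidiasis in mice, with PSB and amphotericin B as positive controls. Analogues were given at 20, 10 and 5 mg/kg, four doses at 0, 4, 24 and 48 post-infection. ED50 is the dose giving 50% survival relative to untreated infected animals, calculated by the Reed and Muench method.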

[2] = tested on: Aspergillus fumigatus; assay: In vitro minimum inhibitory concentration (MIC) against Aspergillus fumigatus.; format: functional
Method in brief: (§1)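 Tested against Candida albicans, Cryptococcus neoformans and Aspergillus fumigatus, with PSB as positive control. MIC is taken as the lowest drug concentration giving 90–100% inhibition of visible growth relative to drug-free controls.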

[3] = tested on: Mus musculus; assay: In vivo efficacy against murine systemic Cryptococosis by intraperitoneal administration; format: functional; settings: ip
Method in brief: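 Murine systemic cryptococcosis, ip dosing BID ×4 at 5.0, 1.25, 0.312 and 0.078 mg/kg. ED50 is the dose giving 50% survival relative to untreated infected animals.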

[4] = tested on: Mus musculus; assay: Toxicity at a dose of 75 mg/kg in mice; Death; settings: in vivo
[5] = tested on: Cryptococcus neoformans; assay: In vitro minimum inhibitory concentration (MIC) against Cryptococcus neoformans.; format: functional; method in brief: as §1
[6] = tested on: Mus musculus; assay: Toxicity at a dose of 125 mg/kg in mice; Death; settings: in vivo
[7] = tested on: Candida albicans; assay: In vitro minimum inhibitory concentration (MIC) against Candida albicans.; format: functional; method in brief: as §1
[8] = tested on: Mus musculus; assay: Toxicity at a dose of 100 mg/kg in mice; Death; settings: in vivo
[9] = tested on: Mus musculus; assay: Survival extension of the mice against Aspergillosis infection at a dose of 1 mg/kg; format: functional
Method in brief: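 Murine systemic aspergillosis model, ip. The analogue was given BID at 50, 10 and 1 mg/kg, and survival extension of infected animals was recorded.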

[10] = tested on: Mus musculus; assay: Compound was dosed four times to outbred, male ICR mice and signs of irritation (erythema, swelling, discoloration, necrosis and tail loss) were observed in tail irritation test; Yes; format: ADME, organism-based; settings: in vivo
[11] = tested on: Mus musculus; assay: Survival extension of the mice against Aspergillosis infection at a dose of 20 mg/kg; format: functional
[12] = tested on: Rattus norvegicus; assay: Toxicity at a dose of 50 mg/kg in rats; Death; format: organism-based; set-up: dose 50 mg/kg; settings: in vivo
[13] = tested on: Mus musculus; assay: In vivo efficacy against murine Candidiasis dosed four times by intraperitoneal administration post-infection using Reed and Muench method; Toxic; format: functional, organism-based

| SMILES | ED50 [1] [mg/kg] | MIC [2] [µg/mL] | ED50 [3] [mg/kg] | Toxicity [4] | MIC [5] [µg/mL] | Toxicity [6] | MIC [7] [µg/mL] | Toxicity [8] | Survival extension [9] [%] | Tail vein toxicity [10] | Survival extension [11] [%] | Toxicity [12] | ED50 [13] |
| --- | --- | --- | --- | --- | --- | --- | --- | --- | --- | --- | --- | --- | --- |
| C/C=C1\NC(=O)[C@H]([C@H](C)O)NC(=O)[C@H](CCN)NC(=O)[C@H](CCCCN)NC(=O)[C@H](CC(=O)NCCN(C)C)NC(=O)[C@@H](CCN)NC(=O)[C@@H](NC(=O)C[C@H](O)CCCCCCCCCCC)COC(=O)[C@H]([C@H](O)CCl)NC(=O)[C@H]([C@H](O)C(=O)O)NC1=O ({Tetradecanoyl(3R-OH)}-S[dDab]D(NHCH2CH2NMe2)K[Dab][aThr][Dhb][Asp(3S-OH)][Thr(4-Cl)]; ester 1-C) | < 5 | 5 (≈ 3.91 µM) | 2.5 | Death | < 0.01 | Death | 0.156 (≈ 0.122 µM) | Death | 23 |  |  |  |  |
| C/C=C1\NC(=O)[C@H]([C@H](C)O)NC(=O)[C@H](CCN)NC(=O)[C@H](CCCCN)NC(=O)[C@H](CC(N)=O)NC(=O)[C@@H](CCN)NC(=O)[C@@H](NC(=O)C[C@H](O)CCCCCCCCCCC)COC(=O)[C@H]([C@H](O)CCl)NC(=O)[C@H]([C@H](O)C(=O)O)NC1=O ({Tetradecanoyl(3R-OH)}-S[dDab]NK[Dab][aThr][Dhb][Asp(3S-OH)][Thr(4-Cl)]; ester 1-C) | < 0.8 | 10 (≈ 8.29 µM) |  |  | < 0.01 |  | 2.5 (≈ 2.07 µM) |  |  | Active |  |  |  |
| C/C=C1\NC(=O)[C@H]([C@H](C)O)NC(=O)[C@H](CCN)NC(=O)[C@H](CCCCN)NC(=O)[C@H](CC(=O)O)NC(=O)[C@@H](CCN)NC(=O)[C@@H](NC(=O)C[C@H](O)CCCCCCCCCCC)COC(=O)[C@H]([C@H](O)CCl)NC(=O)[C@H]([C@H](O)C(=O)O)NC1=O [PSEUDOMYCIN B] ({Tetradecanoyl(3R-OH)}-S[dDab]DK[Dab][aThr][Dhb][Asp(3S-OH)][Thr(4-Cl)]; ester 1-C) |  | > 20 | 1.8 | Death | 0.01 (≈ 0.00828 µM) | Death | 0.625 (≈ 0.517 µM) | Death |  |  | 46 | Death |  |
| C/C=C1\NC(=O)[C@H]([C@H](C)O)NC(=O)[C@H](CCN)NC(=O)[C@H](CCCCN)NC(=O)[C@H](CC(=O)NCCCN(CC)CC)NC(=O)[C@@H](CCN)NC(=O)[C@@H](NC(=O)C[C@H](O)CCCCCCCCCCC)COC(=O)[C@H]([C@H](O)CCl)NC(=O)[C@H]([C@H](O)C(=O)O)NC1=O | < 4 | > 20 |  |  | < 0.01 |  | 20 (≈ 15.2 µM) |  |  | Active |  |  |  |
| C/C=C1\NC(=O)[C@H]([C@H](C)O)NC(=O)[C@H](CCN)NC(=O)[C@H](CCCCN)NC(=O)[C@H](CC(=O)NCCN)NC(=O)[C@@H](CCN)NC(=O)[C@@H](NC(=O)C[C@H](O)CCCCCCCCCCC)COC(=O)[C@H]([C@H](O)CCl)NC(=O)[C@H]([C@H](O)C(=O)O)NC1=O | < 5 | 5 (≈ 4 µM) |  |  | < 0.01 |  | 10 (≈ 8 µM) |  |  | Active |  |  |  |
| C/C=C1\NC(=O)[C@H]([C@H](C)O)NC(=O)[C@H](CCN)NC(=O)[C@H](CCCCN)NC(=O)[C@H](CC(=O)NC2CC2)NC(=O)[C@@H](CCN)NC(=O)[C@@H](NC(=O)C[C@H](O)CCCCCCCCCCC)COC(=O)[C@H]([C@H](O)CCl)NC(=O)[C@H]([C@H](O)C(=O)O)NC1=O ({Tetradecanoyl(3R-OH)}-S[dDab]D(NHcPr)K[Dab][aThr][Dhb][Asp(3S-OH)][Thr(4-Cl)]; ester 1-C) | < 5 | 20 (≈ 16 µM) | 2.9 |  | < 0.01 | Death | 0.156 (≈ 0.125 µM) | Death | 29 |  |  |  |  |
| C/C=C1\NC(=O)[C@H]([C@H](C)O)NC(=O)[C@H](CCN)NC(=O)[C@H](CCCCN)NC(=O)[C@H](CC(=O)NCCCCCCC)NC(=O)[C@@H](CCN)NC(=O)[C@@H](NC(=O)C[C@H](O)CCCCCCCCCCC)COC(=O)[C@H]([C@H](O)CCl)NC(=O)[C@H]([C@H](O)C(=O)O)NC1=O |  | > 20 |  |  | 0.312 (≈ 0.239 µM) |  | 20 (≈ 15.3 µM) |  |  |  |  |  | Toxic |
| C/C=C1\NC(=O)[C@H]([C@H](C)O)NC(=O)[C@H](CCN)NC(=O)[C@H](CCCCN)NC(=O)[C@H](CC(=O)NCCC)NC(=O)[C@@H](CCN)NC(=O)[C@@H](NC(=O)C[C@H](O)CCCCCCCCCCC)COC(=O)[C@H]([C@H](O)CCl)NC(=O)[C@H]([C@H](O)C(=O)O)NC1=O | 6 | > 20 |  |  | 0.078 (≈ 0.0625 µM) | Death | 1.25 (≈ 1 µM) | Death |  |  |  |  |  |
